# From ChEMBL document CHEMBL1157766, “Neolignans and glycosides from the stem bark of Illicium difengpi” (J Nat Prod, 2010)
# Activity calls are given as the source filed them. The calls are words filed in the database; no cut-off is given here.
# Key:
# [1] = Antiinflammatory activity in rat PMNC assessed as inhibition of platelet activating factor-induced beta-glucuronidase release preincubated for 15 mins at 37 degC; assay type: functional
# Outline: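 Rat polymorphonuclear leukocytes (2.5 × 10^6 cells/mL) preincubated with sample (diluted from 0.1 M DMSO stock to 10^-3 M) at 37 °C for 15 min. Cytochalasin B added for 5 min, then PAF for 5 min, stopped on ice. Supernatant β-glucuronidase measured with 2.5 mM phenolphthalein glucuronic acid in 0.1 M HOAc, 37 °C, 18 h. NaOH stop, A550; inhibitory ratio versus PAF and control.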
# [2] = Antioxidant activity in liver microsomes assessed as inhibition of Fe(2+)-Cys system-induced lipid peroxidation preincubated for 15 mins at 37 degC; assay type: functional; settings: for inhibition: Microsome
# Outline: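 Sample with liver microsome suspension and 0.2 µM cysteine in 0.1 M PBS pH 7.4, 37 °C, 15 min. Peroxidation started with 50 µM FeSO4 and stopped with 20% TFA. Supernatant heated with 0.67% thiobarbituric acid in boiling water for 10 min, then A532 read. Inhibitory ratio calculated from absorbances.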
SMILES,IC50 [1],IC50 [2],inhibition [2]
COc1cc([C@H](O)[C@@H](CO)Oc2c(OC)cc(CCCO)cc2OC)ccc1OC(CO)CO,1.62 µM,,inactive
COc1cc(/C=C/CO)cc(OC)c1OC(=O)/C=C/c1ccccc1 [NEODIFENGPIN],> 50 µM,,inactive
COc1cc(CCCO)cc2c1O[C@H](C1=C[C@H](O)[C@H](O)CC1)[C@H]2CO [DIFENGPIOL A],> 50 µM,,inactive
C=CCc1cc(OC)c(O[C@@H](CO)[C@H](O)c2cc(OC)c(O)c(OC)c2)c(OC)c1,24.4 µM,42.3 µM,

# The next lines start with results.
IC50 [1],IC50 [2],SMILES,inhibition [2]
> 50 µM,,COc1cc(CCCO)cc2c1O[C@H]([C@]1(O)CC[C@H](OC)[C@@H](O)C1)[C@H]2CO [DIFENGPIOL B],inactive
> 50 µM,,"C[C@@H]1O[C@@H](OC[C@H]2O[C@@H](Oc3cc4c(cc3O)OCO4)[C@H](O)[C@@H](O)[C@@H]2O)C(O)[C@H](O)[C@H]1O (single isomer, unassigned)",inactive
7.66 µM,,"COc1cc(O[C@@H]2O[C@H](CO[C@@H]3O[C@@H](C)[C@H](O)[C@@H](O)C3O)[C@@H](O)[C@H](O)[C@H]2O)cc(O)c1OC (single isomer, unassigned)",inactive
2.35 µM,,C[C@@H]1C(=O)O[C@H]2[C@H](O)[C@@]34[C@H]5C[C@@H](C(C)(C)C)[C@]36[C@@H](OC(=O)[C@@H]6O)O[C@@]4(C(=O)O5)[C@@]12O [GINKOLIDE B],
